Data published in ChEMBL document CHEMBL1140876, “Synthesis and antibacterial property of quinolines with potent DNA gyrase activity” (2009).
In brackets after ≈: the same amount, converted by molar mass. Activity calls are given as the source filed them. The calls are words filed in the database; no cut-off is given here.

Columns and labels:
Staphylococcus aureus [1] = assay: Antimicrobial activity against Staphylococcus aureus at 10 ug after 24 hrs by disk diffusion method; type: functional; settings: read-out: IZ
In short: (§1)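 Inoculum made in 0.85% saline against McFarland standard, swabbed evenly onto nutrient agar; sterile filter-paper discs set equidistant and loaded with equal volumes of drug at varying amounts; zone of inhibition measured after 24 h at 37 °C; ciprofloxacin reference.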

Salmonella typhimurium [2] = assay: Antimicrobial activity against Salmonella Typhimurium at 15 ug after 24 hrs by disk diffusion method; type: functional, Salmonella enterica subsp. enterica serovar Typhimurium; settings: Salmonella enterica, read-out: IZ; in short: as §1
Klebsiella pneumoniae [3] = assay: Antimicrobial activity against Klebsiella pneumoniae by broth microdilution assay; type: functional
In short: (§2)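 Broth microdilution per NCCLS 1997 in 96-well plate; final inoculum 10^5 cfu/mL; incubated 35.7 °C in air 18–20 h; MIC read as lowest concentration with no visible growth.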

Klebsiella pneumoniae [4] = assay: Antimicrobial activity against Klebsiella pneumoniae at 5 ug after 24 hrs by disk diffusion method; type: functional; settings: read-out: IZ; in short: as §1
Salmonella typhimurium [5] = assay: Antimicrobial activity against Salmonella Typhimurium at 10 ug after 24 hrs by disk diffusion method; type: functional, Salmonella enterica subsp. enterica serovar Typhimurium; settings: Salmonella enterica, read-out: IZ; in short: as §1
Staphylococcus aureus [6] = assay: Antimicrobial activity against Staphylococcus aureus at 15 ug after 24 hrs by disk diffusion method; type: functional; settings: read-out: IZ; in short: as §1
Pseudomonas aeruginosa [7] = assay: Antimicrobial activity against Pseudomonas aeruginosa at 25 ug after 24 hrs by disk diffusion method; type: functional; settings: read-out: IZ; in short: as §1
Escherichia coli [8] = assay: Antimicrobial activity against Escherichia coli at 25 ug after 24 hrs by disk diffusion method; type: functional; settings: read-out: IZ; in short: as §1
Escherichia coli [9] = assay: Antimicrobial activity against Escherichia coli at 5 ug after 24 hrs by disk diffusion method; type: functional; settings: read-out: IZ; in short: as §1
Bacillus subtilis [10] = assay: Antimicrobial activity against Bacillus subtilis by broth microdilution assay; type: functional; in short: as §2
Pseudomonas aeruginosa [11] = assay: Antimicrobial activity against Pseudomonas aeruginosa at 10 ug after 24 hrs by disk diffusion method; type: functional; settings: read-out: IZ; in short: as §1
Pseudomonas aeruginosa [12] = assay: Antimicrobial activity against Pseudomonas aeruginosa at 5 ug after 24 hrs by disk diffusion method; type: functional; settings: read-out: IZ; in short: as §1
Klebsiella pneumoniae [13] = assay: Antimicrobial activity against Klebsiella pneumoniae at 10 ug after 24 hrs by disk diffusion method; type: functional; settings: read-out: IZ; in short: as §1
Pseudomonas aeruginosa [14] = assay: Antimicrobial activity against Pseudomonas aeruginosa at 20 ug after 24 hrs by disk diffusion method; type: functional; settings: read-out: IZ; in short: as §1
Bacillus subtilis [15] = assay: Antimicrobial activity against Bacillus subtilis at 10 ug after 24 hrs by disk diffusion method; type: functional; settings: read-out: IZ; in short: as §1
Salmonella typhimurium [16] = assay: Antimicrobial activity against Salmonella Typhimurium at 20 ug after 24 hrs by disk diffusion method; type: functional, Salmonella enterica subsp. enterica serovar Typhimurium; settings: Salmonella enterica, read-out: IZ; in short: as §1
Pseudomonas aeruginosa [17] = assay: Antimicrobial activity against Pseudomonas aeruginosa by broth microdilution assay; type: functional; in short: as §2
[18] = Inhibition of DNA gyrase assessed as conversion of relaxed pBR322 to supercoiled form
In short: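 Supercoiling in 15 µL reactions: gyrase assay buffer, 150 ng relaxed pBR322, 2–3 µL purified DNA gyrase, 3 h at 37 °C (E. coli); stopped with 50% glycerol/0.25% bromophenol blue; 1% agarose in 1× TBE pH 8.3, 90 V 3 h; ethidium bromide stain; supercoiled band brightness by densitometry. Ciprofloxacin comparator.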

Klebsiella pneumoniae [19] = assay: Antimicrobial activity against Klebsiella pneumoniae at 25 ug after 24 hrs by disk diffusion method; type: functional; settings: read-out: IZ; in short: as §1
Escherichia coli [20] = assay: Antimicrobial activity against Escherichia coli at 10 ug after 24 hrs by disk diffusion method; type: functional; settings: read-out: IZ; in short: as §1
Bacillus subtilis [21] = assay: Antimicrobial activity against Bacillus subtilis at 15 ug after 24 hrs by disk diffusion method; type: functional; settings: read-out: IZ; in short: as §1
Salmonella typhimurium [22] = assay: Antimicrobial activity against Salmonella Typhimurium at 25 ug after 24 hrs by disk diffusion method; type: functional, Salmonella enterica subsp. enterica serovar Typhimurium; settings: Salmonella enterica, read-out: IZ; in short: as §1
Bacillus subtilis [23] = assay: Antimicrobial activity against Bacillus subtilis at 25 ug after 24 hrs by disk diffusion method; type: functional; settings: read-out: IZ; in short: as §1
Staphylococcus aureus [24] = assay: Antimicrobial activity against Staphylococcus aureus by broth microdilution assay; type: functional; in short: as §2
Escherichia coli [25] = assay: Antimicrobial activity against Escherichia coli at 20 ug after 24 hrs by disk diffusion method; type: functional; settings: read-out: IZ; in short: as §1
Klebsiella pneumoniae [26] = assay: Antimicrobial activity against Klebsiella pneumoniae at 20 ug after 24 hrs by disk diffusion method; type: functional; settings: read-out: IZ; in short: as §1
[27] = Inhibition of DNA gyrase assessed as pBR322 DNA relaxation at 2.5 uM
In short: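 Gyrase (60 nM) was incubated with supercoiled pBR322 DNA (6 nM) and increasing compound concentrations (0, 0.1, 0.25, 0.5, 2.5) without ATP for 1 h at 37 °C. Relaxation of the supercoiled DNA was evaluated.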

Pseudomonas aeruginosa [28] = assay: Antimicrobial activity against Pseudomonas aeruginosa at 15 ug after 24 hrs by disk diffusion method; type: functional; settings: read-out: IZ; in short: as §1
Salmonella typhi = assay: Antimicrobial activity against Salmonella typhi by broth microdilution assay; type: functional, Salmonella enterica subsp. enterica serovar Typhi; settings: Salmonella enterica
In short: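 Broth microdilution in 96-well plates following the NCCLS 1997 protocol. Final inoculum was 10^5 cfu/mL, with a control organism run alongside. Plates were incubated at 35.7 °C in air for 18–20 h. MIC is the lowest concentration with no visible growth.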

Staphylococcus aureus [29] = assay: Antimicrobial activity against Staphylococcus aureus at 25 ug after 24 hrs by disk diffusion method; type: functional; settings: read-out: IZ; in short: as §1
Klebsiella pneumoniae [30] = assay: Antimicrobial activity against Klebsiella pneumoniae at 15 ug after 24 hrs by disk diffusion method; type: functional; settings: read-out: IZ; in short: as §1
Escherichia coli [31] = assay: Antimicrobial activity against Escherichia coli by broth microdilution assay; type: functional; in short: as §2
Escherichia coli [32] = assay: Antimicrobial activity against Escherichia coli at 15 ug after 24 hrs by disk diffusion method; type: functional; settings: read-out: IZ; in short: as §1
Salmonella typhimurium [33] = assay: Antimicrobial activity against Salmonella Typhimurium at 5 ug after 24 hrs by disk diffusion method; type: functional, Salmonella enterica subsp. enterica serovar Typhimurium; settings: Salmonella enterica, read-out: IZ; in short: as §1
Staphylococcus aureus [34] = assay: Antimicrobial activity against Staphylococcus aureus at 5 ug after 24 hrs by disk diffusion method; type: functional; settings: read-out: IZ; in short: as §1
Staphylococcus aureus [35] = assay: Antimicrobial activity against Staphylococcus aureus at 20 ug after 24 hrs by disk diffusion method; type: functional; settings: read-out: IZ; in short: as §1
Bacillus subtilis [36] = assay: Antimicrobial activity against Bacillus subtilis at 20 ug after 24 hrs by disk diffusion method; type: functional; settings: read-out: IZ; in short: as §1

`c1ccc(C2c3ccccc3N[C@H]3c4cccn4C[C@@H]23)cc1` (stereo partly drawn) showed a zone of inhibition at 10 µg/disc (Staphylococcus aureus [1]) of 12 mm, a zone of inhibition at 15 µg/disc (Salmonella typhimurium [2]) of 18 mm and an MIC50 (Klebsiella pneumoniae [3]) of 2 mg/L (≈ 6.98 µM). It also gave an MIC90 (Klebsiella pneumoniae [3]) of 32 mg/L (≈ 112 µM), a zone of inhibition at 5 µg/disc (Klebsiella pneumoniae [4]) of 20 mm and a zone of inhibition at 10 µg/disc (Salmonella typhimurium [5]) of 16 mm. The zone of inhibition at 15 µg/disc (Staphylococcus aureus [6]) was 13 mm, the zone of inhibition at 25 µg/disc (Pseudomonas aeruginosa [7]) was 24 mm and the zone of inhibition at 25 µg/disc (Escherichia coli [8]) was 23 mm. The zone of inhibition at 5 µg/disc (Escherichia coli [9]) was 10 mm, the MIC50 (Bacillus subtilis [10]) was 2.5 mg/L (≈ 8.73 µM) and the MIC90 (Bacillus subtilis [10]) was 5 mg/L (≈ 17.5 µM). The zone of inhibition at 10 µg/disc (Pseudomonas aeruginosa [11]) was 16 mm, the zone of inhibition at 5 µg/disc (Pseudomonas aeruginosa [12]) was 10 mm and the zone of inhibition at 10 µg/disc (Klebsiella pneumoniae [13]) was 26 mm. For the same compound, the zone of inhibition at 20 µg/disc (Pseudomonas aeruginosa [14]) was 22 mm, the zone of inhibition at 10 µg/disc (Bacillus subtilis [15]) was 7 mm and the zone of inhibition at 20 µg/disc (Salmonella typhimurium [16]) was 22 mm. For the same compound, the MIC50 (Pseudomonas aeruginosa [17]) was 0.5 mg/L (≈ 1.75 µM), the MIC90 (Pseudomonas aeruginosa [17]) was 32 mg/L (≈ 112 µM) and the Activity [18] was “Active”. It also gave a zone of inhibition at 25 µg/disc (Klebsiella pneumoniae [19]) of 36 mm, a zone of inhibition at 10 µg/disc (Escherichia coli [20]) of 16 mm and a zone of inhibition at 15 µg/disc (Bacillus subtilis [21]) of 6 mm. For the same compound, the zone of inhibition at 25 µg/disc (Salmonella typhimurium [22]) was 24 mm, the zone of inhibition at 25 µg/disc (Bacillus subtilis [23]) was 9 mm and the MIC50 (Staphylococcus aureus [24]) was 64 mg/L (≈ 223 µM). The MIC90 (Staphylococcus aureus [24]) was 128 mg/L (≈ 447 µM), the zone of inhibition at 20 µg/disc (Escherichia coli [25]) was 20 mm and the zone of inhibition at 20 µg/disc (Klebsiella pneumoniae [26]) was 34 mm. The Activity [27] was “Active”, the zone of inhibition at 15 µg/disc (Pseudomonas aeruginosa [28]) was 17 mm and the MIC50 (Salmonella typhi) was 1.64 mg/L (≈ 5.73 µM). For the same compound, the MIC90 (Salmonella typhi) was 2.5 mg/L (≈ 8.73 µM), the zone of inhibition at 25 µg/disc (Staphylococcus aureus [29]) was 17 mm and the zone of inhibition at 15 µg/disc (Klebsiella pneumoniae [30]) was 30 mm. The MIC50 (Escherichia coli [31]) was 2 mg/L (≈ 6.98 µM), the MIC90 (Escherichia coli [31]) was 4 mg/L (≈ 14 µM) and the zone of inhibition at 15 µg/disc (Escherichia coli [32]) was 18 mm. For the same compound, the zone of inhibition at 5 µg/disc (Salmonella typhimurium [33]) was 10 mm, the zone of inhibition at 5 µg/disc (Staphylococcus aureus [34]) was 9 mm and the zone of inhibition at 20 µg/disc (Staphylococcus aureus [35]) was 14 mm. For the same compound, the zone of inhibition at 20 µg/disc (Bacillus subtilis [36]) was 7 mm.
